Screening data: PubChem, The Scripps Research Institute Molecular Screening Center
An excerpt weighted towards active compounds, which were near 2.1% of everything screened.
CHRM5 PAM = human M5 muscarinic receptor positive allosteric modulators, primary screen, CHO-K1 cells, Fluo-8 calcium fluorescence; Muscarinic acetylcholine receptor M5 (Homo sapiens), P08912; CHO-K1 hM5, ACh EC20 PAM; 0% = ACh EC20, 100% = ACh EC100; activation, % at 3 µM; 360,000 compounds, 0.3% hits; AID 624038, 2012;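 active = activation above the run cutoff, the mean activation of all test compounds plus 3 SD, cut at about 18% in these data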
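Probe or stimulus: acetylcholine, EC20 level; Assay system: human M5 receptor in CHO-K1 cells; Schedule: compound preincubation 140 s before EC20 acetylcholine addition; Technique: intracellular calcium via Fluo-8 fluorescence; Dosing: single-point, 3 µM nominal; Read-out basis: percent activation from peak-over-basal fluorescence ratio, scaled EC20-to-EC100 acetylcholine; Repeats: one well per compound, no replicates.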
M5 antag = human M5 muscarinic receptor antagonists, primary screen, CHO cells, Fluo-8 calcium fluorescence; 360,000 compounds, 0.59% hits; AID 624040, 2012; inhibition, % at 3 µM; Muscarinic acetylcholine receptor M5 (Homo sapiens), P08912; CHO-hM5 cells, ACh EC80;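 active = inhibition above a per-plate cutoff, the mean of that plate's test compounds plus 3 SD, cut at about 27% in these data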;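 also: 0% = acetylcholine EC80 with DMSO and 100% = DMSO without agonist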
M5 ag = human M5 muscarinic receptor agonists, primary screen, CHO-K1 cells, Fluo-8 calcium fluorescence; Muscarinic acetylcholine receptor M5 (Homo sapiens), P08912; CHO-K1 hM5 cells; 0% DMSO wells, 100% maximal acetylcholine response; activation, % at 3 µM; 360,000 compounds, 0.19% hits; AID 624037, 2012;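 active = activation above the run's mean over test compounds plus 3 SD, cut at about 23% in these data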;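 also: signal is peak over basal fluorescence ratio across the kinetic read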
M1 PAM = human M1 muscarinic receptor positive allosteric modulators, primary screen, CHO-K1 cells, Fluo-8 calcium fluorescence, 1536-well. Muscarinic acetylcholine receptor M1 (Homo sapiens), P11229. activation, % at 3 µM. CHO-K1 hM1, ACh EC20; 0% = ACh EC20, 100% = maximal ACh. 360,000 compounds, 0.088% hits; in the data active = activation above about 19%, passing the limit was not always enough
Target sequence (P11229 whole entry, looked up): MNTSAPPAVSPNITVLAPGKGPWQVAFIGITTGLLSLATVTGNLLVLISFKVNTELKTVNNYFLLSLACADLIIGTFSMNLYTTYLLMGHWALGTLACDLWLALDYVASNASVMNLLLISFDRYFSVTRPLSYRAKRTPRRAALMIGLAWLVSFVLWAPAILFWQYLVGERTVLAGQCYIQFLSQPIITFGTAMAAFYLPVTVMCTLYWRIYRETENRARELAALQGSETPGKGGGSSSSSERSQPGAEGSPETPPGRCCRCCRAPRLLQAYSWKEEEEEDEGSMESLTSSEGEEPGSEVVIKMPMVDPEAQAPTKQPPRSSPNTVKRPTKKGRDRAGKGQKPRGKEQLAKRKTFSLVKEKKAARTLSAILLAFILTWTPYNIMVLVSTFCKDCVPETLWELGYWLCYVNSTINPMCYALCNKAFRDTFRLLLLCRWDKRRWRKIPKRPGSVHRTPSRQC
M1 antag = human M1 muscarinic receptor antagonists, primary screen, CHO-K1 cells, Fluo-8 calcium fluorescence, 1536-well; Muscarinic acetylcholine receptor M1 (Homo sapiens), P11229; CHO-K1 hM1, ACh EC80 antagonist; inhibition, % at 3 µM; 360,000 compounds, 1.3% hits; AID 588852, 2011;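 active = percent inhibition above its own plate's cutoff, namely the mean of that plate's compound wells plus 3 SD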;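 also: peak over basal fluorescence ratio during 140 s after agonist addition; 0% = ACh EC80 plus DMSO and 100% = DMSO alone without agonist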
CHRM1 agonist = human M1 muscarinic receptor agonists, primary screen, Fluo-8 calcium fluorescence, CHO-K1 cells, HTS. Muscarinic acetylcholine receptor M1 (Homo sapiens), P11229. CHO-K1 hM1, agonist mode; 0% DMSO, 100% acetylcholine EC100. activation, % at 3 µM. 360,000 compounds, 0.33% hits;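 active = activation above the run's mean compound activation plus 3 SD, cut at about 16% in these data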;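 also: peak over basal fluorescence ratio within a 140 s kinetic read after compound addition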
The depositor's hits bear a star.

SMILES	CHRM5 PAM	M5 antag	M5 ag	M1 PAM	M1 antag	CHRM1 agonist
Cn1cc(C(=O)c2cccc(Cl)c2Cl)cc1C(=O)O	20.7*	-5.8	-4.7	11.1	-13.9	-1.8
O=C(NC1=NCCS1)C1CCN(S(=O)(=O)c2ccccc2C(F)(F)F)CC1	-0.8	2.8	0.1	-1.1	-1.6	-4.4
CCN1C(=O)/C(=C2/C=Cc3ccccc3N2CC)SC1=S	5.1	-10.0	-3.0	5.7	-4.7	-11.8
Oc1c(Br)cc(Br)cc1C=Nc1cccc2ncccc12	-3.0	13.9	3.2	6.3	-5.7	-1.7
CN1CCN(c2nc(-c3ccco3)cc(C(F)(F)F)n2)CC1	-19.2	6.9	-10.7	-20.8	59.6*	-7.7
O=C(NCCCSc1ccccc1)c1cc(Br)ccc1O	-14.9	33.0*	1.1	-11.8	30.8*	1.9
COCCCN1CCN(C2Cc3ccccc3Sc3ccc(Cl)cc32)CC1 (configuration not stated)	-18.2	30.5*	0.9	-23.2	47.5*	-6.0
COC(=O)c1sccc1NC(=O)C1CCCCC1C(=O)O (configuration not stated)	1.5	6.8	3.3	7.9	-13.8	-1.2
CC1CCC(C(C)C)C(OC(=O)Cn2c(-c3ccc(F)cc3)[n+](C)c3ccccc32)C1 (configuration not stated)	-9.3	18.1	-7.4	-26.2	51.3*	-10.6
CC(=O)C(Sc1nccc(-c2cccs2)n1)C(C)=O	0.9	12.4	-7.5	6.3	-8.6	-7.3
CCCC1C(=O)Nc2ccccc2N1C(=O)c1cccc(C)c1 (configuration not stated)	-21.4	29.1*	-10.2	-27.4	68.2*	-7.7
CCN=C1SC(C(=O)Nc2ccc(OCC)cc2)CC(=O)N1CC (configuration not stated)	-11.9	7.0	5.8	-13.1	16.9	1.8
C(#Cc1ccccc1)CN1CCCCC1	-1.2	0.2	-9.9	-6.0	1.2	-15.4
CN1CCC(NC(=O)Nc2cccc(C(F)(F)F)c2)CC1	6.8	3.1	2.4	14.2	-13.1	1.8
Cc1noc(C)c1CSCC(=O)OCC(=O)N1CC(=O)Nc2ccccc21	-4.0	-1.7	0.4	11.8	-14.1	-3.3
Cn1c(=O)[nH]c(=O)c2c1nc(SCC(=O)O)n2CCOc1ccccc1	-7.7	5.2	-5.9	-26.0	54.7*	-8.8
O=C(c1ccc(OC2CCN(C/C=C/c3ccc(F)cc3)CC2)cc1)N1CCCC1	-8.1	11.4	-10.0	-21.3	55.3*	-4.3
O=C(c1cccc(S(=O)(=O)N2CCOCC2)c1)N1CCN(C/C=C/c2ccccc2)CC1	-48.6	39.3*	-11.7	-27.1	98.0*	-7.9
Cc1c(C(=O)NCCCn2ccnc2)oc2ccccc12	18.4*	-5.0	-2.6	8.6	-1.5	-8.3
C=CCn1c(SCC(=O)NCCC2=CCCCC2)nc2ccc(Cl)cc2c1=O	30.2*	1.6	3.7	5.9	-5.2	-0.7
CC1CCC(C(C)C)C(OC(=O)CSc2nnc(N)s2)C1 (configuration not stated)	-2.5	-13.3	-2.8	2.4	-8.9	-2.7
O=C(CN1CCN(c2ccc(O)cc2)CC1)Nc1ccccc1C(=O)NCCc1ccccc1	-31.6	14.1	4.5	-11.2	27.5	-3.0
CC(=O)Cn1c(N2CCC(Cc3ccccc3)CC2)nc2c1c(=O)[nH]c(=O)n2C	-4.4	-10.9	-2.8	21.5*	-48.5	-1.0
CCN(CC(=O)NCc1ccccc1Cl)CC(=O)Nc1c(F)cccc1F	8.9	1.5	-3.6	8.4	-13.8	-2.9
Cc1nn(-c2cc(C(F)(F)F)ccc2Cl)c2nc(C(Cl)(Cl)Cl)[nH]c(=O)c12	19.4*	3.8	13.5	-5.1	-1.8	-6.5
SMILES	CHRM5 PAM	M5 antag	M5 ag	M1 PAM	M1 antag	CHRM1 agonist
O=C(COc1ccc(Cl)cc1Cl)Nc1ccc(CN2CCCCC2)cc1	-7.2	1.3	-5.0	-34.5	21.1*	-14.1
COc1cccc(N2CCN(CC(=O)Nc3ccccc3C(=O)NCCc3ccccc3)CC2)c1	-21.6	28.3*	-4.4	-12.0	22.3	-3.6
O=S(=O)(c1cccc(Br)c1)N1CCN(c2ncnc3scc(-c4ccccc4)c23)CC1	-7.5	15.9	-2.2	-0.7	-1.7	-3.1
CCN1CCN(CCn2c(=S)[nH]c3cc4c(cc3c2=O)OCO4)CC1	-18.9	28.6*	-6.5	-22.5	16.9	-6.8
COc1ccccc1N(C)S(=O)(=O)c1ccc(C(=O)NCc2ccccc2CN2CCCC2)cc1	-15.0	3.4	-9.4	-14.1	35.9*	-5.8
CCc1cc(C(=O)NCC(c2ccco2)N2CCCCC2)sc1C (configuration not stated)	-12.7	21.0	-11.0	-19.0	29.0*	-9.0
CCc1cccc(OCC(=O)Nc2ccc(C(=O)O)cc2NC(=O)COc2cccc(CC)c2)c1	1.0	-0.7	-2.3	-5.4	-4.9	-4.7
C=CCN(C(=O)CCC(=O)Nc1cc(C)on1)C(C(=O)NC1CCCC1)c1ccc(OC)cc1OC (configuration not stated)	0.3	4.9	-2.9	15.6	-15.4	-5.3
CC1CCCCC12NC(=O)N(CC(=O)OCC(=O)Nc1ccc(F)cc1[N+](=O)[O-])C2=O (configuration not stated)	-32.6	12.0	6.7	-16.7	29.0*	3.4
Cc1ccc(OCc2cc(C(=O)N3CCC(Oc4cccnc4)CC3)no2)cc1C	-13.9	11.2	8.4	-20.9	26.4	-6.5
O=c1[nH]c2c(c(=O)[nH]1)OCN(Cc1ccccc1)C2	10.2	4.2	3.3	1.7	2.5	-0.7
